# According to PMC6761749 (ACS Omega, 2019):
# How the values were obtained:
# human PBMCs = assay: TNFα induction from human PBMCs; format: cell-based; settings: hPBMCs, in the dose range evaluated
# How it was run: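 Donor PBMCs from healthy human whole blood were isolated on a Ficoll-Hypaque 1.077 gradient and plated at 0.5 × 10^6 cells/well in RPMI-1640 with pen/strep/glutamine and 10% heat-inactivated FBS. Test compounds (stocks 3–5 mg/mL in 2% glycerol–10% DMSO/water) were added at increasing concentrations for 24 h. Supernatant TNFα and IFNα were measured by ELISA. MEC is the lowest tested dose inducing cytokine. Values come from one of three donors.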
# human TLR7 = target: T1, human TLR7 (Homo sapiens, UniProt Q9NYK1); assay: HEK293-hTLR7 NFκB SEAP reporter assay; format: cell-based; settings: comparator 1b
# T1 sequence (Q9NYK1 27-1049): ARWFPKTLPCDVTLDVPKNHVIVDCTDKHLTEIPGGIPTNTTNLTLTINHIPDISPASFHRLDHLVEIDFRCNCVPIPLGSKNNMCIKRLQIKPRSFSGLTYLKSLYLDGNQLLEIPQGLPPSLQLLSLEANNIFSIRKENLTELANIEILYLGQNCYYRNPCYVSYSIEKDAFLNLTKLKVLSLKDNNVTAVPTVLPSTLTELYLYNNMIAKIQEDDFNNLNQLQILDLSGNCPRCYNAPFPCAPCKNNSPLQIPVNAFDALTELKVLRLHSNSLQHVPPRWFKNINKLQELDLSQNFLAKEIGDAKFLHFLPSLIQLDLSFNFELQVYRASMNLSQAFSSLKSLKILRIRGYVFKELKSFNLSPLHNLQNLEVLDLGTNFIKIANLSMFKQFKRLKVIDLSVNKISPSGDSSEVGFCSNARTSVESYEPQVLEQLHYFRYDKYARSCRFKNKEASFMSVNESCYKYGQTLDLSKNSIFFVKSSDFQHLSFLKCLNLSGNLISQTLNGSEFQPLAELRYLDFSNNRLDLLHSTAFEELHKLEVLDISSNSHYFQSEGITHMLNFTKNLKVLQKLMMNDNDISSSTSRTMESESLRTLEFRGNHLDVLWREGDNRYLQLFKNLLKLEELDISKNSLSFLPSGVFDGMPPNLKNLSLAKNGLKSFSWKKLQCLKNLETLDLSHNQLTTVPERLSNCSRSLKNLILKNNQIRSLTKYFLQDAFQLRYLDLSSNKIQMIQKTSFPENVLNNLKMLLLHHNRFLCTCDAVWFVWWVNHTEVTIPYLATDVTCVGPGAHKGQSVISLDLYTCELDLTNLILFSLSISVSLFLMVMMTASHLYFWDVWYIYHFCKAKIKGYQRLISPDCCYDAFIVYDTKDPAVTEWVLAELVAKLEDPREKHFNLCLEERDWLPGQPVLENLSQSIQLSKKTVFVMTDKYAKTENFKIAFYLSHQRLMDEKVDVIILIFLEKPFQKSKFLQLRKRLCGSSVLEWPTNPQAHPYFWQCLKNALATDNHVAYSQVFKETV
SMILES,TNFα induction (human PBMCs),fold less active (hTLR7) than 1b (human TLR7) [fold]
"CCCCOc1nc(N)c2[nH]c(=O)n(C3CNC3)c2n1.Cl [Compound 3a, 6-Amino-2-butoxy-9-(3-azetidinyl)-7,9-dihydro-8H-purin-8-one Hydrochloride]",did not induce measurable TNFα,–
"CCCCOc1nc(N)c2[nH]c(=O)n(CCN3CCNCC3)c2n1.Cl [Compound 7a, 6-Amino-2-butoxy-9-(4-piperazinyl)ethyl-7,9-dihydro-8H-purin-8-one Hydrochloride]",–,12
